Source: PubChem
ADAM10 inh = ADAM10 inhibition, QFRET primary screen; O14672; 0.62% of 370,000 active; inhibition, % at 7 µM; recombinant ADAM10, EDANS/DABCYL FRET peptide cleavage, 3 h;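 active = inhibition above a per-campaign cutoff equal to the mean of compounds falling between control-based bounds plus 3 SD, cut at about 20% in these data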
PLC-beta3 inh = PLC-beta3 (human) inhibition, primary screen; 0.18% of 370,000 active; inhibition, % at 12.2 µM; Purified PLC-beta3, fluorogenic substrate, fluorescence; in the data active = inhibition above about 11%
TbMetRS inhib = Trypanosoma brucei MetRS inhibition; purified T. brucei MetRS, ATP depletion, Kinase-Glo luminescence; inhibition, % at 11.9 µM; 0.4% of 360,000 active; AID 624268;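 active = inhibition above a per-plate cutoff of the control wells' mean inhibition plus 3 SD, cut at about 5.5% in these data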
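System: purified T. brucei MetRS enzyme / Detection: Kinase-Glo luciferase luminescence reporting remaining unconsumed ATP / Medium: HEPES buffer with MgCl2, KCl, DTT, spermine, BSA, pyrophosphatase / Replication: singlicate, one well per compound / Evaluation: percent inhibition relative to median high and low control wells / Schedule: 2 h aminoacylation at 25 °C after 15 min preincubation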
PLC-gamma1 inh = PLC-gamma1 (human) inhibition, primary screen; P19174; purified PLC-gamma1, fluorogenic substrate, fluorescence; inhibition, % at 12.2 µM; 0.84% of 370,000 active; AID 720700; in the data active = inhibition above about 9.5%
ADAM17 inh = inhibits human ADAM17; P78536; AID 720648; 0.83% of 370,000 active; inhibition, % at 6.95 µM; recombinant ADAM17, EDANS/DABCYL FRET peptide cleavage;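 active = inhibition above the mean of compounds lying between control limits plus 3 SD, set per campaign, cut at about 8.5% in these data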
Target sequence (P78536 215-824 limits assumed): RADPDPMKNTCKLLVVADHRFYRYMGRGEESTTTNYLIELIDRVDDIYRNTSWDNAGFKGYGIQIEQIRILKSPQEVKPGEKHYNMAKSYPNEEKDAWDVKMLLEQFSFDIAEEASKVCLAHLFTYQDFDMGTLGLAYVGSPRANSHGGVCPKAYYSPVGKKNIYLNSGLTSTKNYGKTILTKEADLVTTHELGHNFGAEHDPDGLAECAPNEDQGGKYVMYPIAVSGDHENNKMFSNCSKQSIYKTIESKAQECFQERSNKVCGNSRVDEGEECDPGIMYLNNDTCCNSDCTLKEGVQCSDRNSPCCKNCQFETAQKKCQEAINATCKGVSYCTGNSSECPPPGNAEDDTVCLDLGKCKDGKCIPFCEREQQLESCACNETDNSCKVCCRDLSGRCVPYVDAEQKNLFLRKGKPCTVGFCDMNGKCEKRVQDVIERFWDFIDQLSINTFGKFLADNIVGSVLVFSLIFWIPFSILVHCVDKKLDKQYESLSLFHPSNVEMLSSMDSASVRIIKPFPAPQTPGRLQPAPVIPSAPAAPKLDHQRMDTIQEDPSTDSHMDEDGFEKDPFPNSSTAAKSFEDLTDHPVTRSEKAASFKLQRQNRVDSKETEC
ADAM10 ctr = inhibits human ADAM10 in ADAM17 exosite counter-screen; shares compounds with ADAM17 inh; recombinant ADAM10, EDANS/DABCYL FRET peptide cleavage, 3 h; inhibition, % at 6.95 µM; 47% of 2,900 active; AID 743256;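 active = mean inhibition over the triplicate runs exceeds the activity threshold set in the earlier primary screen, cut at about 20% in these data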
ADAM17 confirm = human ADAM17 inhibition, confirmation; inhibition, % at 6.95 µM; recombinant ADAM17, EDANS/DABCYL QFRET peptide cleavage; 65% of 2,900 active; shares compounds with ADAM17 inh;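 active = mean inhibition across replicates above the hit cutoff set in the primary screen, cut at about 8.5% in these data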
Hits are given with their value; n = inactive; x = not tested or not shown. A selection: hits, their analogues and other compounds. The true share with any hit is near 2.3%.

SMILES | ADAM10 inh | PLC-beta3 inh | TbMetRS inhib | PLC-gamma1 inh | ADAM17 inh | ADAM10 ctr | ADAM17 confirm
CC(=O)C(=Cc1ccc(C(=O)O)cc1)C(C)=O | n | n | n | n | n | x | x
O=C(Nc1ccn(Cc2ccccc2F)n1)c1ccc(COc2ccccc2Cl)cc1 | n | n | n | n | 13 | 31 | 18
CC(C)[C@H](NC(=O)N1c2ccccc2NC(=O)[C@@H]1C(C)C)C(=O)N1CCC[C@H]1C(=O)O | n | n | n | n | n | x | x
CCN1CCC[C@H]1CNCCCn1cnc2c(SC)ncnc21 | n | n | n | n | n | x | x
O=C(NCc1ccc2c(c1)OCO2)Nc1ccc(Cl)cc1 | n | n | n | n | n | x | x
CC(C)(C)c1nc(NC(=O)Nc2ccccc2)sc1Br | n | n | n | n | 10.7 | 35.0 | 21.1
O=C(CNC(=O)c1ccc(Cl)c([N+](=O)[O-])c1)OCN1C(=O)c2ccccc2C1=O | n | n | n | n | n | x | x
CCn1c(CC(=O)Nc2cccc(OC)c2)nnc1SCC(=O)N1CCN(c2ccccc2)CC1 | n | n | n | n | 12.4 | 30.4 | 18.4
CCc1c(-c2cccc(OC)c2)ncn1Cc1cccc(-c2ccccc2)c1 | n | n | n | n | n | x | x
c1ccn(-c2ccc(N3CCOCC3)cc2)c1 | n | n | n | n | n | x | x
COC(=O)c1ccc2c(C(C)c3ccccc3O)c[nH]c2c1 (configuration not stated) | n | n | x | n | n | x | x
Cc1ccc(C2C(C(=O)c3cccs3)=C(O)C(=O)N2c2nnc(C)s2)cc1 (configuration not stated) | n | n | n | n | n | x | x
CCOC(=O)c1cnc2ccc(OCC)cc2c1N(C)Cc1ccccc1 | n | n | n | n | 9.4 | 24.2 | 15.0
CCOC(=O)c1c(C)[nH]c(C(=O)OCc2ccc(C)cc2)c1C | n | n | n | n | n | x | x
CCCn1nc([N+](=O)[O-])c(C(C#N)c2nc3ccccc3s2)c(Cl)c1=O (configuration not stated) | n | n | n | n | 8.6 | 23.5 | 17.5
Clc1ccc(OCCN2CCCCC2)c(Cl)c1 | n | n | n | n | n | x | x
O=C(N[C@@H](Cc1ccccc1)C(=O)OCc1ccccc1)c1nc[nH]c1C(=O)N1CCN(c2ccccc2)CC1 | n | n | n | n | 11 | 27 | 15
O=C(CN1C(=O)c2ccccc2S1(=O)=O)Nc1ccc(S(=O)(=O)N2CCCCC2)cc1 | n | n | n | n | n | x | x
CN(C)c1ccc(CC(=O)N2CCCCC2c2cc(C(=O)Nc3cccc4c3CCCC4)no2)cc1 (configuration not stated) | n | n | n | n | n | x | x
Cc1ccc(S(=O)(=O)N(CC(=O)Nc2cccc(N(C)S(C)(=O)=O)c2)c2ccc(Cl)c(Cl)c2)cc1 | 25 | n | n | n | 13 | 39 | 22
CCn1c(Cc2cccs2)nnc1SCC(=O)Nc1ccc2c(c1)OCCO2 | n | n | x | n | n | x | x
C[C@@H](c1ccccc1)N1C[C@H](COCc2ccccc2)Oc2cc(N3CC[C@@H](O)C3)ccc2S1(=O)=O | n | n | n | n | 10.4 | n | n
CC1(c2nnc(Cc3ccccc3)o2)CC(c2ccc(C#N)cc2)=NO1 (configuration not stated) | n | n | n | n | 9.0 | n | n
COc1ccc(-c2csc(NC(=O)CSc3nc(SC)ns3)n2)cc1 | 33.0 | n | n | n | 14.8 | 26.5 | 16.8
O=C(NCc1ccco1)c1ccc(S(=O)(=O)N2CCCc3ccccc32)cc1 | n | n | n | n | 10.4 | n | n
SMILES | ADAM10 inh | PLC-beta3 inh | TbMetRS inhib | PLC-gamma1 inh | ADAM17 inh | ADAM10 ctr | ADAM17 confirm
CC(C)(C)c1nc(SCC(=O)NNC(=O)c2ccccc2)c2ccccc2n1 | n | n | n | n | n | x | x
COc1cccc(C(O)c2ncc(-c3cccc(C(F)(F)F)c3)[nH]2)c1 (configuration not stated) | n | n | n | n | 10.3 | n | 9.8
O=C(CN1C(=O)CSc2ccc(S(=O)(=O)N3CCOCC3)cc21)NCCCN1CCCCC1 | n | n | n | n | n | x | x
Cc1ccc(Cn2c(=O)c3c(nc4n3CCCN4Cc3ccccc3)n(C)c2=O)cc1 | n | n | n | n | 10.4 | n | n
CS(=O)(=O)NCc1nnc(SCC(=O)NC2CCCCC2)n1-c1ccc(F)cc1 | n | n | n | n | 9.1 | n | n
CCOC(=O)c1c(C)[nH]c(C(=O)OCc2ccccc2)c1C | n | n | n | n | 8.8 | n | 8.9
Cc1onc(-c2ccccc2)c1C(=O)Nc1ccc(Cl)c(S(=O)(=O)N2CCOCC2)c1 | n | n | n | n | 11.2 | n | n
COc1cc2c(c(O)c1OC)-c1c(cc(OC)c(OC)c1OC)C[C@@H](C)[C@@H](C)C2 | n | n | n | n | 8.8 | n | n
O=C(CN1C(=O)c2ccccc2S1(=O)=O)Nc1cc(S(=O)(=O)N2CCCCC2)ccc1Cl | n | n | n | n | 10 | n | 13
Cc1ccc(S(=O)(=O)N(C)CCCC(=O)N2CCOCC2)cc1 | n | n | n | n | n | x | x
CCN(CC)C(=O)C1=C(C)N(Cc2ccc(F)cc2)C(=O)C(CC(=O)NCCCCc2ccccc2)C1 (configuration not stated) | n | n | n | n | n | x | x
CC(=O)N1CC(C)Oc2ccc(S(=O)(=O)NC(CC(=O)O)c3cc(C)ccc3C)cc21 (configuration not stated) | n | n | n | n | n | x | x
COc1cccc(CNC(=O)CSCc2cnn(-c3ccccc3)c2-n2cccc2)c1 | n | n | n | n | 13.9 | n | n
CCOC(=O)CN1C(=O)c2ccccc2C1=O | n | n | n | n | n | x | x
CCOC(=O)C1=CCN(S(=O)(=O)c2ccc(C)cc2)C1c1cccs1 (configuration not stated) | n | n | n | n | 11.5 | n | n
Cc1cc(C)c(NC(=O)CNC(=O)c2ccccc2OCc2c(C)noc2C)c(C)c1 | n | n | n | n | n | x | x
Cc1ccc(S(=O)(=O)NC(C)CCc2ccccc2)cc1 (configuration not stated) | n | n | n | n | 9.5 | n | n
CCc1ccccc1NC(=O)CN1CCN(CC(=O)NCc2ccc(Cl)cc2)CC1 | n | n | n | n | n | x | x
C[C@H]1CN([C@@H](C)CO)C(=O)Cc2cc(NC(=O)C3CC3)ccc2O[C@H]1CN(C)Cc1ccc(Oc2ccccc2)cc1 | n | n | n | n | 9.3 | 28.8 | 18.8
